According to ChEMBL document CHEMBL4177714, “Assessment of a pretomanid analogue library for African trypanosomiasis: Hit-to-lead studies on 6-substituted 2-nitro-6,7-dihydro-5H-imidazo[2,1-b][1,3]thiazine 8-oxides” (Bioorg Med Chem Lett, 2018):
≈ marks a conversion by molar mass, not a printed value.

Tests used:
[1] = Ratio of drug level in brain to plasma in CD1 mouse at 78 mg/kg, po after 0.25 to 24 hrs by LC-MS/MS method; format: ADME, organism-based; settings: read-out: BPR
[2] = Selectivity index, ratio of IC50 for cytotoxicity against mouse L929 cells to IC50 for antitrypanosomal activity against Trypanosoma brucei brucei 427 bloodstream forms; format: toxicity, cell-based; settings: read-out: Ratio IC50
[3] = Selectivity index, ratio of IC50 for cytotoxicity against human MRC5 cells to IC50 for antitrypanosomal activity against Trypanosoma brucei brucei 427 bloodstream forms; format: toxicity, cell-based; settings: read-out: Ratio IC50
Procedure, shortened: (§1)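 IC50 for growth inhibition of T. b. brucei 427, with cytotoxicity measured against human lung fibroblasts (MRC-5). Means of two or more independent experiments. Selectivity index is MRC-5 IC50 over T. b. brucei IC50.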

[4] = Apparent permeability in MDCK2-MDR1 cells at 3 uM incubated over 150 mins at 37 degC by LC-MS/MS method; format: ADME, cell-based, Canis lupus familiaris; settings: dog, MDCK-MDR1
Procedure, shortened: (§2)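 MDCK-MDR1 monolayer, apical-to-basolateral transport of compound at 3 μM, run with and without P-gp inhibitor GF120918 (2 μM). Apparent permeability (Papp) recorded; absorption quotient AQ = (Papp+918 − Papp)/Papp+918. Propranolol served as CNS-positive reference.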

[5] = Half life in mouse liver S9 subcellular fraction; format: ADME
Procedure, shortened: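 Metabolic stability: compounds incubated 1 h with CD-1 mouse liver S9 subcellular fractions; half-life derived.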

[6] = Absorption quotient in MDCK2-MDR1 cells assessed as (Papp + GF120918 - Papp)/(Papp + GF120918) ratio at 3 uM incubated over 150 mins at 37 degC in presence of P-gp inhibitor GF120918 by LC-MS/MS method; format: ADME, cell-based, Canis lupus familiaris; settings: dog, mdck-mdr1, 2.5 h; procedure, shortened: as §2
Mus musculus = test: Time duration during which drug level in brain stays at or above MIC for antitrypanosomal activity against Trypanosoma brucei brucei TREU 667 infected in Webster mouse at 25 mg/kg, po bid; format: ADME, organism-based; settings: in vivo
[7] = test system: Trypanosoma brucei brucei; test: Antitrypanosomal activity against Trypanosoma brucei brucei TREU 667 infected in Swiss Webster mouse assessed as mean relapse time at 10 mg/kg, ip administered as single dose on day 21 post-infection (reference value: 31 days); format: functional
Procedure, shortened: (§3)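 CNS (stage 2) model: mice infected with T. b. brucei TREU 667. Berenil given as a single i.p. dose of 10 mg/kg on day 4 or on day 21 post-infection. Cure rate and mean relapse time recorded against vehicle-treated controls.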

[8] = test system: Trypanosoma brucei brucei; test: Antitrypanosomal activity against Trypanosoma brucei brucei TREU 667 infected in Swiss Webster mouse assessed as infection cure rate at 10 mg/kg, ip administered as single dose on day 21 post-infection (reference value: 0%); format: functional; procedure, shortened: as §3
[9] = test system: Trypanosoma brucei brucei; test: Antitrypanosomal activity against Trypanosoma brucei brucei TREU 667 infected in Swiss Webster mouse assessed as infection cure rate at 10 mg/kg, ip administered as single dose on day 4 post-infection (reference value: 0%); format: functional; procedure, shortened: as §3
[10] = test system: Trypanosoma brucei brucei; test: Antitrypanosomal activity against Trypanosoma brucei brucei TREU 667 infected in Swiss Webster mouse assessed as infection cure rate at 200 mg/kg, po qd for 5 days; format: functional
[11] = test system: Trypanosoma brucei brucei; test: Antitrypanosomal activity against Trypanosoma brucei brucei TREU 667 infected in Swiss Webster mouse assessed as infection cure rate at 25 mg/kg, po qd for 7 days starting 21 days post-infection (reference value: 0%); format: functional
[12] = test system: Trypanosoma brucei brucei; test: Antitrypanosomal activity against Trypanosoma brucei brucei 427 bloodstream forms; format: functional, organism-based; procedure, shortened: as §1

SMILES: O=[N+]([O-])c1cn2c(n1)OC[C@@H](NCc1ccc(OC(F)(F)F)cc1)C2
- Kp [1]: 2 to 3
- selectivity ratio [2]: > 13

SMILES: O=[N+]([O-])c1cn2c(n1)[S+]([O-])CC(OCc1ccc(-c3ccc(OC(F)(F)F)cc3)cn1)C2 (stereo not given)
- selectivity ratio [3]: > 500

SMILES: O=[N+]([O-])c1cn2c(n1)OCC(COc1ccc(-c3ccc(C(F)(F)F)cc3)nc1)C2 (stereo not given)
- Papp A→B at 2.5 h, 3 µM [4]: 11.7 ×10⁻⁶ cm/s
- selectivity ratio [2]: > 36

SMILES: O=[N+]([O-])c1cn2c(n1)S(=O)(=O)CC(OCc1ccc(OC(F)(F)F)cc1)C2 (stereo not given)
- selectivity ratio [2]: > 11

SMILES: O=[N+]([O-])c1cn2c(n1)OC[C@@H](Oc1cc(-c3ccc(C(F)(F)F)nc3)ccn1)C2
- selectivity ratio [2]: > 3.6

SMILES: CC1(COCc2ccc(OCc3ccccc3)cc2)Cn2cc([N+](=O)[O-])nc2S1 (stereo not given)
- t1/2 [5]: 31 min
- Ratio [6]: 0
- selectivity ratio [2]: > 4.5

SMILES: O=[N+]([O-])c1cn2c(n1)SC(COCc1ccc(OCc3ccccc3)cc1)C2 (stereo not given)
- t1/2 [5]: 67 min
- selectivity ratio [2]: > 22

SMILES: O=[N+]([O-])c1cn2c(n1)[S+]([O-])CC(OCc1ccc(OC(F)(F)F)cc1)C2 (stereo not given)
- selectivity ratio [2]: > 63

SMILES: O=C(Nc1ccc2c(c1)B(O)OC2)c1ccc(F)cc1C(F)(F)F
- Time (Mus musculus): 12 h

SMILES: O=[N+]([O-])c1cn2c(n1)OCC(COc1ccc(-c3ccc(OC(F)(F)F)cc3)nc1)C2 (stereo not given)
- Papp A→B at 2.5 h, 3 µM [4]: 7.4 ×10⁻⁶ cm/s
- selectivity ratio [2]: > 12

SMILES: O=[N+]([O-])c1cn2c(n1)OC[C@@H](OCCCc1ccc(-c3ccc(Oc4ccc(C(F)(F)F)cc4)cc3)cc1)C2
- selectivity ratio [2]: > 43

SMILES: O=[N+]([O-])c1cn2c(n1)OC[C@@H](OCC#Cc1ccc(-c3ccc(C(F)(F)F)cc3)cn1)C2
- Papp A→B at 2.5 h, 3 µM [4]: 3.5 ×10⁻⁶ cm/s
- selectivity ratio [2]: > 19

SMILES: CC(=O)NCC(=O)O.CC(=O)NCC(=O)O.N=C(N)c1ccc(/N=N/Nc2ccc(C(=N)N)cc2)cc1 [DIMINAZENE DIACETURATE]
- Time [7]: 41 days
- Activity [8]: 0%
- Activity [9]: 100%

SMILES: COc1ccc(-c2ccc(O[C@@H]3COc4nc([N+](=O)[O-])cn4C3)nc2)cn1
- selectivity ratio [2]: > 3.7

SMILES: O=[N+]([O-])c1cn2c(n1)S(=O)(=O)CC(OCc1ccc(OCc3ccccc3)cc1)C2 (stereo not given)
- Papp A→B at 2.5 h, 3 µM [4]: 3.69 ×10⁻⁶ cm/s
- selectivity ratio [2]: > 303

SMILES: O=[N+]([O-])c1cn2c(n1)[S@+]([O-])C[C@@H](OCc1ccc(OC(F)(F)F)cc1)C2
- selectivity ratio [2]: > 143

SMILES: CSc1ccc(OCc2ncc([N+](=O)[O-])n2C)cc1 [FEXINIDAZOLE]
- Activity [10]: 88%

SMILES: CN1CC(OCc2ccc(OCc3ccccc3)cc2)Cn2nc([N+](=O)[O-])cc21 (stereo not given)
- t1/2 [5]: 38 min
- selectivity ratio [2]: > 3.3

SMILES: CC1(C)OB(O)c2cc(NC(=O)c3ccc(F)cc3C(F)(F)F)ccc21 [ACOZIBOROLE]
- Activity [11]: 100%
- Time (Mus musculus): 24 h
- IC50 [12]: 0.29 µg/mL (≈ 0.79 µM)

SMILES: CC1(COCc2ccc(OCc3ccccc3)cc2)Cn2cc([N+](=O)[O-])nc2[S+]1[O-] (stereo not given)
- t1/2 [5]: 50 min
- selectivity ratio [2]: > 77

SMILES: O=[N+]([O-])c1cn2c(n1)[S+]([O-])CC(OCc1ccc(OCc3ccccc3)cc1)C2 (stereo not given)
- selectivity ratio [2]: > 667
